According to ChEMBL document CHEMBL4732244, “A new class of α-ketoamide derivatives with potent anticancer and anti-SARS-CoV-2 activities” (Eur J Med Chem, 2021):

Key:
[1] = system: RPMI-8226; assay: Anticancer activity against human RPMI8226 cells assessed as cell viability measured after 72 hrs by MTT assay; format: functional, cell-based; conditions: RPMI-8226, 72 h
In short: (§1)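 MTS growth assay after 72 h compound exposure. RPMI8226 (1×10^4/well), THP-1 and Ramos (5×10^4/well) were cultured in RPMI 1640 with 10% FBS. MGC-803, HeLa and SW480 (5×10^3/well) were cultured in DMEM with 10% FBS. All at 37 °C, 5% CO2. MTS was added for 3 h at 37 °C and OD read at 490 nm. IC50 from 7 concentrations; triplicate wells, three independent experiments.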

[2] = system: THP-1; assay: Anticancer activity against human THP-1 cells assessed as cell viability measured after 72 hrs by MTT assay; format: functional, cell-based; conditions: THP-1, 72 h; in short: as §1
[3] = system: Ramos; assay: Anticancer activity against human Ramos cells assessed as cell viability measured after 72 hrs by MTT assay; format: functional, cell-based; in short: as §1
[4] = system: SW480; assay: Anticancer activity against human SW480 cells assessed as cell viability measured after 72 hrs by MTT assay; format: functional, cell-based; conditions: SW480, 72 h; in short: as §1
[5] = system: HeLa; assay: Anticancer activity against human HeLa cells assessed as cell viability measured after 72 hrs by MTT assay; format: functional, cell-based; in short: as §1
[6] = system: MGC-803; assay: Anticancer activity against human MGC-803 cells assessed as cell viability measured after 72 hrs by MTT assay; format: functional, cell-based; conditions: MGC-803, 72 h; in short: as §1
[7] = Cytotoxicity in African green monkey Vero E6 cells assessed as reduction in cell viability after 48 hrs by Celltiter Glo luminescent assay; format: cell-based; conditions: chlorocebus aethiops, vero e6, 48 h
In short: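 CellTiter-Glo viability: Vero E6 cells at 2 × 10^4 cells/well were exposed to serially diluted compound for 48 h. Luminescence was read 10 min after substrate addition. CC50 was derived by curve fitting.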

[8] = system: SARS-CoV-2; assay: Antiviral activity against SARS coronavirus 2 infected in Vero E6 cells assessed as plague reduction measured after 1 hr; format: functional, organism-based; conditions: Severe acute respiratory syndrome coronavirus 2, Vero C1008, 1 h

| Compound | IC50 [1] [nM] | IC50 [2] [nM] | IC50 [3] [nM] | IC50 [4] [nM] | IC50 [5] [nM] | IC50 [6] [nM] | Activity [7] | EC50 [8] [nM] |
| --- | --- | --- | --- | --- | --- | --- | --- | --- |
| COc1ccc(C[C@H](NC(=O)[C@H](C)NC(=O)c2ccc(-c3ccc(C(C)=O)cc3)o2)C(=O)N[C@@H](CC(C)C)C(=O)C(=O)Nc2ccccc2)cc1 | 475 | 475 | 428 | 2000 | 3200 | 1160 |  |  |
| CC(=O)c1cccc(NC(=O)C(=O)[C@H](CC(C)C)NC(=O)[C@H](Cc2c[nH]c3ccccc23)NC(=O)[C@H](CC(C)C)NC(=O)OCc2ccccc2)c1 | 91 | 78.1 | 38.4 | 94.2 |  | 88.8 |  |  |
| CCc1cccc(NC(=O)C(=O)[C@H](CC(C)C)NC(=O)[C@H](CC(C)C)NC(=O)[C@H](CC(C)C)NC(=O)OCc2ccccc2)c1 | 40.4 | 71.1 | 45.7 | 82.9 | 212 | 78.5 |  |  |
| COc1ccc(C[C@H](NC(=O)[C@H](C)NC(=O)c2ccc(-c3ccccc3)cc2)C(=O)N[C@@H](CC(C)C)C(=O)C(=O)Nc2ccccc2)cc1 | 455 | 568 | 464 | 2440 | 8700 | 2020 |  |  |
| COc1ccc(C[C@H](NC(=O)[C@H](C)NC(=O)CN2CCOCC2)C(=O)N[C@@H](Cc2ccccc2)C(=O)C(=O)Nc2ccccc2)cc1 |  |  |  |  |  |  | Non-Toxic | 1280 |
| COc1cc(NC(=O)C(=O)[C@H](CC(C)C)NC(=O)[C@H](CC(C)C)NC(=O)[C@H](CC(C)C)NC(=O)OCc2ccccc2)cc(OC)c1 | 37.6 | 70.7 | 26.9 | 72.5 | 120 | 68.5 |  |  |
| CC(C)C[C@H](NC(=O)OCc1ccccc1)C(=O)N[C@@H](CC(C)C)C(=O)N[C@@H](CC(C)C)C(=O)C(=O)Nc1ccccc1 | 67.8 | 88.1 | 53.6 | 106 | 288 | 119 |  |  |
